Among the data in ChEMBL document CHEMBL1135483, “N-Substituted 4-amino-3,3-dipropyl-2(3H)-furanones: new positive allosteric modulators of the GABA(A) receptor sharing electrophysiological properties with the anticonvulsant loreclezole” (2002) are Stimulation and Displacement values, retold here.

Test [1] addresses T1, GABA-A receptor; alpha-1/beta-2/gamma-2 (Rattus norvegicus) (UniProt P18508+P62813+P63138). Kind of test: (§1) Percent stimulation of GABA-induced currents in Xenopus Oocytes expressing rat GABA-A receptor alpha-1-beta-2-gamma-2 subunits at 200 uM. The format is functional, cell-based. The gist of the method: (§2)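 Oocytes expressing recombinant rat α1β2γ2 GABA-A receptors (cRNA injected in 5 mM K-Hepes, pH 6.8) were recorded by two-electrode voltage clamp at -80 mV in 90 mM NaCl, 1 mM KCl, 1 mM MgCl2, 1 mM CaCl2, 10 mM Na-Hepes, pH 7.4. Compound was co-applied with GABA at 2-4% of maximal current for 20 s, then 4 min washout. Values are the mean of three assays ± SEM.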

Test [2] addresses T1, GABA-A receptor; alpha-1/beta-2/gamma-2 (Rattus norvegicus). Described as §1. The format is functional, cell-based. The gist of the method:
as §2
The source holds these as a separate data set.

For test [3] the target is unchanged. Kind of test: Percent stimulation of GABA-induced currents in Xenopus Oocytes expressing rat GABA-A receptor alpha-1-beta-2-gamma-2 subunits at 2 uM. The format is functional, cell-based. The gist of the method:
as §2

For test [4], the target named is T2, GABA-A receptor; anion channel (Rattus norvegicus) (UniProt O09028+P15431+P18506+P18508+P19969+P20236+P23574+P23576+P28471+P28473+P30191+P62813+P63079+P63138+Q91ZM7+Q9ES14). The experiment in a line: Displacement of [35S]TBPS from Gamma-aminobutyric acid A (GABA-A) receptor of rat brain membranes at 100 uM. In kind it is cell membranes. The conditions noted are these: Membrane. The gist of the method: (§3)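 Rat cerebellum or forebrain (brain minus cerebellum) membranes, about 1 mg/mL protein, were incubated with 2 nM [35S]-TBPS in 50 mM Tris-citrate pH 7.4 plus 200 mM NaBr for 180 min at room temperature. Nonspecific binding was defined with 10 µM TBPS. Samples were filtered on GF/B and counted by scintillation. Result is % displacement; at least three experiments in triplicate.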
(In general: In a radioligand displacement assay an active substance lowers the binding of a labelled ligand.)

Test [5] has as its target T2, GABA-A receptor; anion channel (Rattus norvegicus). Kind of test: Displacement of [3H]flunitrazepam from GABA-A receptor of rat brain membranes at 100 uM. In kind it is cell membranes. The conditions noted are these: Membrane. The gist of the method: (§4)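 Cerebellar or forebrain rat membranes, about 1 mg/mL protein, were incubated 90 min at 4 °C with 2 nM [3H]flunitrazepam in 50 mM Tris-citrate pH 7.4 with 150 mM NaCl. Nonspecific binding was set with 10 µM diazepam. Samples were filtered on GF/B and counted by scintillation. Result is % displacement or stimulation; at least three experiments in triplicate.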

Test [6] shares this target. The experiment in a line: Displacement of [3H]-muscimol from Gamma-aminobutyric acid A (GABA-A) receptor of Rat forebrain at 100 uM. The gist of the method:
(§5)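 Cerebellar or forebrain rat membranes, about 1 mg/mL protein, were incubated 90 min at 4 °C with 2 nM [3H]muscimol in 50 mM Tris-citrate pH 7.4 with 150 mM NaCl. Nonspecific binding was taken with 10 µM GABA. Filters were rinsed twice with ice-cold buffer and counted by scintillation. Result is % displacement or stimulation; at least three experiments in triplicate.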

Test [7] in a line: Percent stimulation of GABA-induced currents in Xenopus Oocytes expressing mutant rat GABA-A receptor alpha-1-beta-2(N265S) subunits at 100 uM. The format is functional. The gist of the method: (§6)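 Xenopus laevis oocytes were injected with cRNA for rat receptor subunits and recorded by two-electrode voltage clamp at -80 mV. Bath was 90 mM NaCl, 1 mM KCl, 1 mM MgCl2, 1 mM CaCl2, 10 mM Na-Hepes pH 7.4. GABA giving about 2-4% of maximal current was applied for 20 s alone or with compound, with 4 min washout. Result is % change in current; average of three.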

Test [8] deals with T1, GABA-A receptor; alpha-1/beta-2/gamma-2 (Rattus norvegicus). The experiment in a line: Percent stimulation of GABA-induced currents in Xenopus Oocytes expressing rat GABA-A receptor alpha-1-beta-2-gamma-2 subunits at 20 uM. In kind it is functional, cell-based. The gist of the method: as §6
The subject of test [9] is GABA-A receptor alpha-1/beta-2 (Rattus norvegicus). Kind of test: Percent stimulation of GABA-induced currents in Xenopus Oocytes expressing rat GABA-A receptor alpha-1-beta-2 subunits at 100 uM.
Test [10] deals with T1, GABA-A receptor; alpha-1/beta-2/gamma-2 (Rattus norvegicus). Kind of test: Percent stimulation of GABA-induced currents in Xenopus Oocytes expressing rat GABA-A receptor alpha-1-beta-2-gamma-2 subunits at 100 uM. The format is functional, cell-based. The gist of the method:
as §6

Test [11] concerns the target T2, GABA-A receptor; anion channel (Rattus norvegicus). Kind of test: (§7) Displacement of [3H]muscimol from Gamma-aminobutyric acid A (GABA-A) receptor of rat brain membranes at 100 uM. In kind it is cell membranes. As to conditions: Membrane. The gist of the method: as §5
Test [12] has as its target T1, GABA-A receptor; alpha-1/beta-2/gamma-2 (Rattus norvegicus). The experiment in a line: Percent stimulation of GABA-induced currents in Xenopus Oocytes expressing rat GABA-A receptor alpha-1-beta-2-gamma-2 subunits at 50 uM. The format is functional, cell-based. The gist of the method:
as §6

For test [13] the target is unchanged. The test is described as §1. The format is functional, cell-based. The gist of the method: as §2
The source holds these as a separate data set.

The species named for test [14] is Rattus norvegicus. The description is as §7. As to conditions: Membrane. The format is cell membranes. The gist of the method:
as §5

Test [15] addresses T2, GABA-A receptor; anion channel (Rattus norvegicus). The experiment in a line: Displacement of [3H]flunitrazepam from GABA-A receptor of rat forebrain tissue at 100 uM. The gist of the method:
as §4

For test [16] the target is unchanged. The experiment in a line: Displacement of [3H]flunitrazepam from GABA-A receptor of rat cerebellar tissues at 100 uM. The format is protein-complex assay. The gist of the method: as §4
The species named for test [17] is Rattus norvegicus. Kind of test: Displacement of [35S]-TBPS from Gamma-aminobutyric acid A (GABA-A) receptor of rat cerebellar tissue at 100 uM. The gist of the method: as §3
For test [18], the species on record is Rattus norvegicus. Kind of test: Displacement of [35S]TBPS from Gamma-aminobutyric acid A (GABA-A) receptor of rat forebrain tissue at 100 uM. The gist of the method:
as §3

The target of test [19] is T1, GABA-A receptor; alpha-1/beta-2/gamma-2 (Rattus norvegicus). Kind of test: Percent stimulation of GABA-induced currents in Xenopus Oocytes expressing rat GABA-A receptor alpha-1-beta-2-gamma-2 subunits at 5 uM. In kind it is functional, cell-based. The gist of the method:
as §6

Take `CCCC1(CCC)C(=O)OC[C@H]1NC(=O)c1ccccc1` (racemic): the Stimulation in test [1] was found to be 420%; in test [2], 420%; in [3], 17%; in [7], 648%; in test [8], 207%; in test [9], 557%. The figures for the Displacement in test [4], in test [5] and in test [6] were 65%, -15% and 0%, respectively.
Regarding `CCCC1(CCC)C(=O)OC[C@@H]1NC(=O)OCc1ccccc1` (stereo in doubt), the Stimulation in test [10] was 279%. Moreover, the Displacement in test [4] was determined as 70%; in test [5] it was 0%; in test [11], 0%.
Consider `O=C1C[C@H](NC(=O)OCc2ccccc2)CO1` (racemic), for which, in test [2], the Stimulation came out at 47%.
For `CCCC1(CCC)C(=O)OC[C@H]1NS(=O)(=O)c1ccc2ccccc2c1` (racemic), the Stimulation in [12] was 4%. For the same compound, the Displacement in test [4] stood at 75%; in [5] it was 0%; in test [11], 0%.
For the compound `CCCC1(CCC)C(=O)OC[C@@H]1NC(=O)OCc1ccccc1` [listing 1 of 2 here], the Stimulation in test [10] was determined as 279%; in test [9], 324%.
Consider `CCCC1(CCC)C(=O)OC[C@H]1NS(=O)(=O)c1cccs1` (racemic), for which the Stimulation in test [2] was -16%.
In the case of `CCCC1(CCC)C(=O)OC[C@H]1NS(=O)(=O)N(C)C` (racemic), the Stimulation in [2] was -1%.
For the compound `O=C1C[C@H](NCc2ccccc2)CO1` (racemic), in [2], the Stimulation was determined as 0%.
Regarding `CCCC1(CCC)C(=O)OC[C@H]1NC(=O)Oc1ccccc1` (racemic), the Stimulation in [2] was 330%. The Displacement in test [4] is 75%; in test [5], -25%; in [6], 0%.
For the compound `CCC1(C)CCSC1=O` (centres undefined), the Stimulation was 192% in [13]; 386% in test [1]; 352% in [2]; 10% in [3]; 39% in [8]. The Displacement in test [4] amounted to 25%; in test [5], 0%; in test [11], 0%.
For the compound `CCCC1(CCC)C(=O)OC[C@@H]1NC(=O)OCc1ccccc1` [listing 2 of 2 here], the Stimulation in test [7] turned out to be 123%.
Consider `C=CCOC(=O)N[C@@H]1COC(=O)C1(CCC)CCC` (racemic), for which the Stimulation turned out to be 765% in test [1]; 765% in [2]; 26% in test [3]; 15% in [15]; 0% in test [16]; 627% in test [7]. For the same compound, the Stimulation in test [8] was 229%; in test [9] it was 2130%. Also, the values for the Displacement (in test [4]; in the test filed under Rattus norvegicus [14]) were 50% and 0%, respectively.
For `CCCC1(CCC)C(=O)OC[C@H]1NS(=O)(=O)c1ccc(OC)cc1` (racemic), in test [2], the Stimulation was -22%. Further, the Displacement in [4] is 80%; in [5], 0%; in test [11] it was 0%.
For the compound `CCCC1(CCC)C(=O)OC[C@H]1NC(=O)OC(C)(C)C` (racemic), the Stimulation in [2] came to 46%.
Turning to `C=CC[C@H]1C(=O)OC[C@H]1NCc1ccccc1` (racemic), in [2], the Stimulation is 73%. In addition, the Displacement in test [4] turned out to be 60%; in test [5], 0%; in test [11], 0%.
For `C=CC[C@@H]1C(=O)OC[C@H]1NCc1ccccc1` (racemic), the Stimulation in test [2] was -1%.
`CCCC1(CCC)C(=O)OC[C@H]1NS(=O)(=O)c1ccc(C(F)(F)F)cc1` (racemic): in [2], the Stimulation was -44%. Moreover, the Displacement in the test listed under Rattus norvegicus [17] was 40%; in the test filed under Rattus norvegicus [18], 70%; in test [5], -20%; in [11], 0%.
`CCCC1(CCC)C(=O)OC[C@H]1NC(=O)OCc1ccccc1`: in [10], the Stimulation worked out at 104%.
As to `CCCC1(CCC)C(=O)OC[C@H]1NS(=O)(=O)c1ccc(Cl)cc1` (racemic), the Stimulation in test [19] was found to be 23%. Besides, the Displacement was 85% in test [4], -25% in test [5] and 0% in [11].
Turning to `CCCC1(CCC)C(=O)OC[C@H]1NC(=O)OCC` (racemic), the Stimulation in test [2] was determined as 426%. Moreover, the Displacement in test [4] is 30%; in test [5] it was 0%; in test [11] it was 0%.
As for `C=CCC1(CC=C)C(=O)OC[C@H]1NCc1ccccc1` (racemic), in test [2], the Stimulation was found to be 115%. Besides, the Displacement is 60% in test [4], -14% in [5] and 0% in test [11].
